# Laboratory results published in ChEMBL document CHEMBL1275345, “Pyrazolo[1',5':1,6]pyrimido[4,5-d]pyridazin-4(3H)-ones as selective human A(1) adenosine receptor ligands” (Bioorg Med Chem, 2010).
# Calls of active or inactive are those of the source. The calls are words filed in the database; no cut-off is given here.
# How the values were obtained:
# [1] = target: T1, Adenosine receptor A3 (Homo sapiens) (UniProt P0DMS8); assay: Displacement of [3H]NECA from human adenosine A3 receptor expressed in HeLa cells at 10 uM after 180 mins; format: cell-based
# T1 sequence (whole entry): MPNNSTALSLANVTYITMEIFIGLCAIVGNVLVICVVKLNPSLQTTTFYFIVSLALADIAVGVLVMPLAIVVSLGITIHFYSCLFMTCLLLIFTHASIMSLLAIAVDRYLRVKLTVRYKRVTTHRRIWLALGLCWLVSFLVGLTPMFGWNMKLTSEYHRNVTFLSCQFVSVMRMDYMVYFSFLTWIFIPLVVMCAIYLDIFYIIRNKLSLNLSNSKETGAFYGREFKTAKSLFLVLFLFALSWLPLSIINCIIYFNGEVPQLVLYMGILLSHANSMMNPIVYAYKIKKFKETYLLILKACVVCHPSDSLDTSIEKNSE
# Procedure, shortened: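 HeLa cells expressing human A3 receptor, with displacement of [3H]NECA. Incubated at 25 °C for 180 min, then filtered and counted by beta scintillation. Ki (nM) or percentage inhibition at the single test concentration. Means of four assays, each in triplicate.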
# Adenosine receptor A2a [2] = target: T2, Adenosine receptor A2a (Homo sapiens, UniProt P29274); assay: Displacement of [3H]ZM241385 from human adenosine A2a receptor expressed in HeLa cells after 30 mins; format: cell-based
# T2 sequence (P29274 whole entry): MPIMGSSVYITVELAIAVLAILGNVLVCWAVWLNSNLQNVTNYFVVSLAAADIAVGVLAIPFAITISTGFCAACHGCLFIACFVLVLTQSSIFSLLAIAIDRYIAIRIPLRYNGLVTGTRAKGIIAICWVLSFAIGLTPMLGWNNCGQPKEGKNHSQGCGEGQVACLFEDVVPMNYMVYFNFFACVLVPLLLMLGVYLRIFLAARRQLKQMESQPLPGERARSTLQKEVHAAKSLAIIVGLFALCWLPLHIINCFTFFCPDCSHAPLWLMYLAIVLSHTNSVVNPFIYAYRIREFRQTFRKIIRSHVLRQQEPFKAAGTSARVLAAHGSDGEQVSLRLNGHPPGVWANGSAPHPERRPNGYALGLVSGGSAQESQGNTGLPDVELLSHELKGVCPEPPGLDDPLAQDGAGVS
# Procedure, shortened: (§1)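 [3H]ZM241385 specific binding in HeLa cells expressing human A2A receptor. Incubation at 25 °C for 30 min, followed by filtration and beta scintillation counting. Output is Ki (nM) or % inhibition at the single test concentration. Values are means of four separate assays, each performed in triplicate.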
# [3] = target: T3, Adenosine receptor A2b (Homo sapiens) (UniProt P29275); assay: Displacement of [3H]DPCPX from human adenosine A2b receptor expressed in HEK293 cells at 10 uM after 30 mins; format: cell-based
# T3 sequence (whole entry): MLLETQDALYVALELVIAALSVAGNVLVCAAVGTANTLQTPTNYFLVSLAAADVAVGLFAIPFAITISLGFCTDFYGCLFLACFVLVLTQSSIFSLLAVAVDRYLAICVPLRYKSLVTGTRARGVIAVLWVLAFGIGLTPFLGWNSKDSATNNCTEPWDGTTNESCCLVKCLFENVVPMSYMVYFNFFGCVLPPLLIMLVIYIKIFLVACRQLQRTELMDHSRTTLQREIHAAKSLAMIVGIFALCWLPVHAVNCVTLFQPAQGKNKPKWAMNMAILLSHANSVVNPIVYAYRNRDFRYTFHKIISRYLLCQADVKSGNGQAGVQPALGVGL
# Procedure, shortened: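 Human A2B receptor expressed in HEK-293 cells, with displacement of [3H]DPCPX. Incubated at 25 °C for 30 min, then filtered and counted by beta scintillation. Reported as Ki (nM) or percentage inhibition at the single test concentration. Means of four independent assays, each run in triplicate.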
# Adenosine receptor A1 = target: T4, Adenosine receptor A1 (Homo sapiens, UniProt P30542); assay: Displacement of [3H]DPCPX from human adenosine A1 receptor expressed in CHO-A1 cells after 60 mins; format: cell-based
# T4 sequence (P30542 whole entry): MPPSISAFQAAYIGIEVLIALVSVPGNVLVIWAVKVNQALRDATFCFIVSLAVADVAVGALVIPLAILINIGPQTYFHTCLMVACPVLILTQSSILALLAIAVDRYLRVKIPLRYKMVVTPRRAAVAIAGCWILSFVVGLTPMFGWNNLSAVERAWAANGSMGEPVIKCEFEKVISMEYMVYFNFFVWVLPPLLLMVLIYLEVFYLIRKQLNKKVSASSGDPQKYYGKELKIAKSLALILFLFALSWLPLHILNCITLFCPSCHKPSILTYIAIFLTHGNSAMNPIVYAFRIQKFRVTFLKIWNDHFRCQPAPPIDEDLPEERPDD
# Procedure, shortened: (§2)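 Competition binding on membranes from CHO cells expressing human A1 receptor, labelled with 2 nM [3H]DPCPX. Non-specific binding defined with (R)-PIA. Incubation at 25 °C for 60 min, then filtration and beta scintillation counting. Result given as Ki (nM) or % inhibition at the single test concentration. Means of four separate assays, each in triplicate.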
# Adenosine receptor A2a [4] = target: T2, Adenosine receptor A2a; assay: Displacement of [3H]ZM241385 from human adenosine A2a receptor expressed in HeLa cells at 10 uM after 30 mins; format: cell-based; procedure, shortened: as §1
# [5] = target: T5, Adenosine receptor A1 (Homo sapiens) (UniProt P30542); assay: Displacement of [3H]DPCPX from human adenosine A1 receptor expressed in CHO-A1 cells at 10 uM after 60 mins; format: cell-based; procedure, shortened: as §2
# T5 sequence (whole entry): T4 sequence (P30542 whole entry)
# [6] = target: cGMP-specific 3',5'-cyclic phosphodiesterase (Homo sapiens) (UniProt O76074); assay: Inhibition of human platelets PDE5 at 2 uM
# Procedure, shortened: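 PDE5 came from human platelet lysate (10⁹ platelets): the supernatant was fractionated on a Mono-Q ion-exchange column. Activity was measured with a two-step cyclic nucleotide phosphodiesterase procedure. Compounds were tested at a single concentration and the result given as % inhibition.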
# Homo sapiens = organism: Homo sapiens; assay: Selectivity ratio of Ki for human adenosine A2a receptor to Ki for human A1 receptor
Structure (SMILES),inhibition [1],Ki (Adenosine receptor A2a [2]) [nM],inhibition [3],Ki (Adenosine receptor A1) [nM],inhibition (Adenosine receptor A2a [4]),inhibition [5] [%],inhibition [6] [%],Ratio Ki (Homo sapiens)
CCc1nc2c(=O)n(Cc3ccccc3)nc(-c3ccncc3)c2c2cc(-c3ccccc3)nn12,inactive,2490,inactive,71.8,,,,
Cc1nc2c(=O)n(Cc3ccccc3)nc(-c3ccccc3)c2c2cc(-c3ccccc3)nn12,inactive,,inactive,1590,inactive,,,
CCCc1nc2c(=O)n(Cc3ccccc3)nc(-c3ccncc3)c2c2cc(-c3ccccc3)nn12,inactive,772,inactive,28.3,,,,
CCc1nc2c(=O)n(Cc3ccccc3)nc(-c3ccc(F)cc3)c2c2cc(-c3ccccc3)nn12,inactive,,inactive,,inactive,< 50,,
CCc1nc2c(=O)n(Cc3ccccc3)nc(-c3ccccc3)c2c2cc(-c3ccccc3)nn12,inactive,,inactive,2440,inactive,,,
Cc1nn(C(C)c2ccccc2)c(=O)c2ncn3nc(-c4ccccc4)cc3c12 (stereo unspecified),< 50%,,< 50%,475,< 50%,,,
O=c1c2ncn3nc(-c4ccccc4)cc3c2c(-c2cccc(F)c2)nn1Cc1ccccc1,inactive,,inactive,92.7,inactive,,,
Cc1nc2c(=O)n(Cc3ccccc3)nc(-c3ccncc3)c2c2cc(-c3ccccc3)nn12,inactive,501,inactive,43.6,,,5.7,
Cc1nn(Cc2ccccc2)c(=O)c2nnn3nc(-c4ccccc4)cc3c12,< 50%,,< 50%,,< 50%,< 50,,
Fc1ccc(-c2nnc(Cl)c3ncn4nc(-c5ccccc5)cc4c23)cc1,inactive,,inactive,,inactive,< 50,,
Cc1nn(Cc2ccccc2)c(=O)c2ncn3nccc3c12,< 50%,,< 50%,,< 50%,< 50,,
CCCc1nc2c(=O)n(Cc3ccccc3)nc(-c3ccccc3)c2c2cc(-c3ccccc3)nn12,inactive,,inactive,563,inactive,,,
Cc1nn(Cc2ccccc2)c(=O)c2nc(C)n3nccc3c12,< 50%,,< 50%,,< 50%,< 50,,
O=c1c2ncn3nc(-c4ccccc4)cc3c2c(-c2ccccc2)nn1Cc1ccccc1,inactive,,inactive,1430,inactive,,,
Cc1nc2c(=O)n(Cc3ccccc3)nc(-c3cccc(F)c3)c2c2cc(-c3ccccc3)nn12,inactive,,inactive,3240,inactive,,,
Cc1nc2c(=O)n(Cc3ccccc3)nc(-c3ccc(F)cc3)c2c2cc(-c3ccccc3)nn12,inactive,,inactive,,inactive,< 50,,
Cc1nc2c(=O)n(Cc3ccccc3)nc(-c3cccc(F)c3)c2c2cc(-c3ccsc3)nn12,inactive,,inactive,,inactive,< 50,,

Structure (SMILES),inhibition [1],Ki (Adenosine receptor A2a [2]) [nM],inhibition [3],Ki (Adenosine receptor A1) [nM],inhibition (Adenosine receptor A2a [4]),inhibition [5] [%],inhibition [6] [%],Ratio Ki (Homo sapiens)
O=c1c2ncn3nc(-c4ccccc4)cc3c2c(-c2cccnc2)nn1Cc1ccccc1,inactive,805,inactive,11.4,,,,71
O=c1c2ncn3nc(-c4ccsc4)cc3c2c(-c2cccc(F)c2)nn1Cc1ccccc1,inactive,,inactive,189,inactive,,,
Cc1nn(Cc2ccccc2)c(=O)c2nc(C)n3nc(-c4ccccc4)cc3c12,< 50%,,< 50%,3250,< 50%,,,
CC(C)c1nc2c(=O)n(Cc3ccccc3)nc(-c3ccccc3)c2c2cc(-c3ccccc3)nn12,inactive,,inactive,,inactive,< 50,,
Cc1nc2c(=O)n(Cc3ccccc3)nc(-c3cccnc3)c2c2cc(-c3ccccc3)nn12,inactive,2110,inactive,47.4,,,29.7,
O=c1c2ncn3nc(-c4ccccc4)cc3c2c(-c2ccncc2)nn1Cc1ccccc1,inactive,67.9,inactive,10.2,,,,7
Cc1nc2c(=S)n(Cc3ccccc3)nc(-c3ccncc3)c2c2cc(-c3ccccc3)nn12,inactive,572,inactive,267,,,,
O=c1c2ncn3nc(-c4ccccc4)cc3c2c(-c2ccc(F)cc2)nn1Cc1ccccc1,inactive,,inactive,252,inactive,,,
CCc1nc2c(=O)n(C(C)c3ccccc3)nc(C)c2c2cc(-c3ccccc3)nn12 (stereo unspecified),< 50%,,< 50%,2380,< 50%,,,
CC(C)c1nc2c(=O)n(Cc3ccccc3)nc(-c3ccncc3)c2c2cc(-c3ccccc3)nn12,inactive,5190,inactive,192,,,,
O=c1c2nc(C(F)(F)F)n3nc(-c4ccccc4)cc3c2c(-c2ccc(F)cc2)nn1Cc1ccccc1,inactive,,inactive,,inactive,< 50,,
CCc1nc2c(=O)n(Cc3ccccc3)nc(-c3cccc(F)c3)c2c2cc(-c3ccsc3)nn12,inactive,,inactive,,inactive,< 50,,
Cc1nc2c(=O)n(Cc3ccccc3)nc(Cl)c2c2cc(-c3ccccc3)nn12,< 50%,3150,< 50%,1620,,,,
CCc1nc2c(=O)n(Cc3ccccc3)nc(-c3cccnc3)c2c2cc(-c3ccccc3)nn12,inactive,,inactive,180,< 50%,,32.8,
CCc1nc2c(=O)n(Cc3ccccc3)nc(-c3cccc(F)c3)c2c2cc(-c3ccccc3)nn12,inactive,,inactive,,inactive,< 50,,
Cc1nc2c(SCc3ccccc3)nnc(-c3ccncc3)c2c2cc(-c3ccccc3)nn12,inactive,,inactive,,< 50%,< 50,,
O=c1c2ncn3nc(-c4ccsc4)cc3c2c(-c2ccc(F)cc2)nn1Cc1ccccc1,inactive,,inactive,123,inactive,,,
